Measured values published in article PMC7816766 (Journal of Medicinal Chemistry, 2020).
“Also recorded” adds a separate entry of the source. Each block holds one compound with its values, some of them ahead of it.

How the values were obtained:
[1] = molecular target: STAT3 (Mus musculus, UniProt P42227); assay type: biochemical; details: for direct effect on STAT3 activity in the DNA-binding assay/EMSA: up to 10 μM
[2] = test system: MDA-MB-231 cells; assay: CyQuant cell viability assay, MDA-MB-231; assay type: cell-based; details: Homo sapiens, MDA-MB-231, 72 h, read-out: Cell viability EC50 MDA-MB-231
[3] = test system: MDA-MB-231 or MDA-MB-468 cells; assay: Cell viability/growth of breast cancer cells harboring active STAT3; assay type: cell-based, human; details: for viability, anchorage-dependent and independent growth, and colony formation: at 1 μM or less
[4] = molecular target: T1, STAT1:STAT1 homodimers (Mus musculus, UniProt P42225); assay type: biochemical; details: 10 µM, MGFe probe (Fig. S6)
T1 sequence (P42225 2-749 limits assumed): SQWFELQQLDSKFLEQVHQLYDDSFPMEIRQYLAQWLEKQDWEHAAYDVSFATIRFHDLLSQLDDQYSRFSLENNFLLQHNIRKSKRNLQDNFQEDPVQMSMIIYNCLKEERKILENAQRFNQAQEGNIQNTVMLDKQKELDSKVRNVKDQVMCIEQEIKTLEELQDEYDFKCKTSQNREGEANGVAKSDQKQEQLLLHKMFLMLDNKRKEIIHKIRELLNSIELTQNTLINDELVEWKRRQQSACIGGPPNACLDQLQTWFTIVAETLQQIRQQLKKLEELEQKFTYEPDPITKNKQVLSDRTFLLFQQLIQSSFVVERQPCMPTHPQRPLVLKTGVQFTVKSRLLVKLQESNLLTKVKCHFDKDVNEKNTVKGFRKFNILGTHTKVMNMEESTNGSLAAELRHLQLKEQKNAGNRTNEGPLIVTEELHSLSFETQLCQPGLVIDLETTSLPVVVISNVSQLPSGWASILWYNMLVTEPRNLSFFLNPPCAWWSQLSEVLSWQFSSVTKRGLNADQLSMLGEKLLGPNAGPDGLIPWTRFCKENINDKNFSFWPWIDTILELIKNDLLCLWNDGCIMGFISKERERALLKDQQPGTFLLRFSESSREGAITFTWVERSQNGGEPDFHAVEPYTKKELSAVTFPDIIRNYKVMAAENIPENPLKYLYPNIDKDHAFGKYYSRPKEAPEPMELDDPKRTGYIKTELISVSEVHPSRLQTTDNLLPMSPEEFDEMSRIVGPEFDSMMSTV

[5] = test system: STAT5:STAT5 homodimers; assay type: biochemical; details: 10 µM, MGFe probe (Fig. S6)
[6] = test system: MDA-MB-468 cells; assay: CyQuant cell viability assay, MDA-MB-468; assay type: cell-based; details: Homo sapiens, MDA-MB-468, 72 h, read-out: Cell viability EC50 MDA-MB-468
Summary of the method: (§1)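 Cells in 96-well plates were treated with test compound over a range of concentrations for 72 h, then assayed with CyQuant. Viability was normalised to control as % and plotted against concentration to derive EC50. Media: MCF-10A in DMEM/F12 with 5% horse serum, EGF, insulin and hydrocortisone; other lines in DMEM with 10% heat-inactivated FBS.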

[7] = test system: MCF-10A cells; assay: CyQuant cell viability assay, MCF-10A; assay type: cell-based; details: Homo sapiens, 72 h, read-out: Cell viability EC50 MCF-10A
Summary of the method: as §1

[8] = test system: MDA-MB-231 cells; assay: Clonogenic; assay type: cell-based, human; details: treated once
Summary of the method: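 Cells were seeded as single-cell cultures at 250 cells per well. They were treated once the next day with test compound at 0–1 μM and cultured until large colonies were visible. Colonies were stained with crystal violet for 4 h and photographed. Data came from three independent determinations.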

[9] = test system: STAT3 DNA-binding activity in MDA-MB-468 cells; assay: Constitutive STAT3 DNA-binding activity in treated breast cancer cells; assay type: cell-based, human; details: for earliest time of inhibition of STAT3 DNA-binding activity in cells: MDA-MB-468; for constitutive STAT3 DNA-binding activity in cells: cells treated with 1–5 μM (BBI-608 0.5–5 μM, 2–3 h)
Summary of the method: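 MDA-MB-468 cells were treated with 5 μM test compound for 1–3 h; controls received 0.05% DMSO. Nuclear extracts of equal total protein were incubated with 33P-labelled hSIE probe (c-fos m67 variant) for 30 min at 30 °C. STAT3:DNA complexes were then resolved by EMSA. Results came from two to three independent determinations.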

[10] = test system: pY705STAT3; assay: Immunoblotting for pY705STAT3 in treated breast cancer cells; assay type: cell-based, human; details: 1–5 μM, 0–24 h (BBI-608 0.5–5 μM, 2–3 h)
Summary of the method: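 Controls received 0.05% DMSO. Equal-protein RIPA whole-cell lysates were immunoblotted for pY705STAT3, STAT3 and tubulin. Results came from two to three independent determinations.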

[11] = test system: EGFR, JAK2, Src, AKT and ERK1/2; assay: Immunoblotting for nonspecific effects in MDA-MB-231 cells; assay type: cell-based, human; details: 1 or 3 μM
[12] = test system: c-Myc, VEGF, Bcl-2, survivin; assay: Immunoblotting for STAT3 target gene expression in MDA-MB-231 cells; assay type: cell-based, human; details: 1 or 3 μM, 3–24 h
Summary of the method: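 MDA-MB-231 cells were treated with 1 or 3 μM test compound for 3–24 h; controls received 0.05% DMSO. Whole-cell lysates were prepared in RIPA buffer. Equal total protein was run on SDS-PAGE and immunoblotted for c-Myc, Bcl-2, VEGF and survivin, with tubulin as loading control. Results came from two to three independent determinations.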

[13] = test system: MDA-MB-231 and MDA-MB-468 cells; assay: Induction of apoptosis, PARP cleavage by Western blotting; assay type: cell-based, human; details: 1 or 3 μM, 3–24 h
[14] = test system: human breast cancer cells; assay: Combination treatment with docetaxel or cisplatin, CyQuant assay; assay type: cell-based; details: 1 μM 7g for 6 h, then 0–100 nM docetaxel or 0–20 μM cisplatin, 72 h
[15] = Human HLM MetID study; assay type: in vitro ADME; details: preliminary results
[16] = test system: MDA-MB-231 cells; assay: Cell growth by trypan blue exclusion/phase-contrast microscopy, MDA-MB-231; assay type: cell-based, human; details: 2 μM
[17] = test system: MCF-7 cells; assay: Cell growth by trypan blue exclusion/phase-contrast microscopy, MCF-7; assay type: cell-based, human; details: 2 μM
Summary of the method: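 Cells cultured in 6-well plates and treated once with 2 μM test compound. Every 24 h (up to 96 h), cells were harvested and viable cells counted by trypan blue exclusion under phase-contrast microscopy. Counts were plotted against treatment duration. Cells were grown in DMEM with 10% heat-inactivated FBS.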

[18] = test system: MCF-7 cells; assay: CyQuant cell viability assay, MCF-7; assay type: cell-based, human
Summary of the method: as §1

Chain of STAT3 (P42227 2-770 limits assumed): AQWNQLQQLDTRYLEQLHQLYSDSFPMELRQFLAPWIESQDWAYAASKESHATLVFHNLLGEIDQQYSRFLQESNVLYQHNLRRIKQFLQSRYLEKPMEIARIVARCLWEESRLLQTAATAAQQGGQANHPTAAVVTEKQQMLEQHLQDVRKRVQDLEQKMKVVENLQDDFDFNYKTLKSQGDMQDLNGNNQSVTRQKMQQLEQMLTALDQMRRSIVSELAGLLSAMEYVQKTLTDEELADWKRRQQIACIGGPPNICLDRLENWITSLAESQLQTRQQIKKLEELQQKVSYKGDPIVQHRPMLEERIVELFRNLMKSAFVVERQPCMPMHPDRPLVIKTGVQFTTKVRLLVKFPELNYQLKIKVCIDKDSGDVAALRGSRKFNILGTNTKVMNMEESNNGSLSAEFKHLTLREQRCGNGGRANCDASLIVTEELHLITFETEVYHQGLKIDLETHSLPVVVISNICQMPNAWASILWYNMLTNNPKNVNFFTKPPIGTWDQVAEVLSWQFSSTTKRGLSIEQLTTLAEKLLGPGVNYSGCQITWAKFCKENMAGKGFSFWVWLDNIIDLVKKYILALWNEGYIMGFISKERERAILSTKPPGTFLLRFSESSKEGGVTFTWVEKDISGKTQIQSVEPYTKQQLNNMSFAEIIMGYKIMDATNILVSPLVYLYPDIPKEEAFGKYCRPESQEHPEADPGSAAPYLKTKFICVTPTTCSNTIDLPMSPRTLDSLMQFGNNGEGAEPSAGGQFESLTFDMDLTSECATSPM

SMILES: COC(=O)c1ccc(N(Cc2ccc(C3CCCCC3)nc2)C(=O)[C@H]2CCN2S(=O)(=O)c2c(F)c(F)c(F)c(F)c2F)cc1O [Compound 7c]
EC50 [7]: 3.6 µM

SMILES: O=C1OCc2cc(N(Cc3ccc(C4CCCCC4)cn3)C(=O)[C@H]3CCN3S(=O)(=O)c3c(F)c(F)c(F)c(F)c3F)ccc21 [Compound 7g]
viability, anchorage-dependent and independent growth, and colony formation [3]: strongly inhibited | inhibition of colony formation ([8]; 0.5 μM): significant inhibition of colony formation | inhibition of colony formation ([8]; 1 μM): complete inhibition of colony formation | earliest time of inhibition of STAT3 DNA-binding activity in cells [9]: 5 min | constitutive STAT3 DNA-binding activity in cells [9]: inhibited to variable degrees | pY705STAT3 in breast cancer cells [10]: inhibited pY705STAT3 in dose- and time-dependent manner | effect on tyrosine kinases EGFR, JAK2, Src, or AKT and ERK1/2 [11]: no measurable effect | expression of STAT3 target genes c-Myc, VEGF, Bcl-2, survivin [12]: inhibited the expression | PARP cleavage [13]: induced poly (ADP-ribose) polymerase (PARP) cleavage | response to combined treatment with docetaxel or cisplatin [14]: strong shift of the dose–response curves to the left indicative of an enhanced response | species found in HLM MetID study [15]: both the parent compound and its hydroxy-acid metabolite

SMILES: COc1ccc(S(=O)(=O)Nc2cc(-c3c(O)ccc4ccccc34)c(O)c3ccccc23)cc1 [Compound C188-9]
direct effect on STAT3 activity in the DNA-binding assay/EMSA [1]: minimal direct effect | stronger activity against MCF-7 than MDA-MB-231 [18]: 2 fold

SMILES: CC(=O)c1cc2c(o1)C(=O)c1ccccc1C2=O [napabucasin, reference compound]
direct effect on STAT3 activity in the DNA-binding assay/EMSA [1]: minimal direct effect | constitutive STAT3 DNA-binding activity in cells [9]: weak to moderate effects | pY705STAT3 in breast cancer cells [10]: weak to moderate effects

Second part, led by results:

EMSA IC50 ([1]; STAT3:DNA complexes, hSIE probe, 30 min preincubation at room temperature): loss of activity
SMILES: O=C(O)c1ccc(N(Cc2ccc(C3CCCCC3)cc2)C(=O)C2CN(S(=O)(=O)c3c(F)c(F)c(F)c(F)c3F)C2)cc1O [Compound 5c]

EC50 [2]: > 10 µM
SMILES: O=C([C@H]1CCN1S(=O)(=O)c1c(F)c(F)c(F)c(F)c1F)N(Cc1ccc(C2CCCCC2)cc1)c1ccc(-c2nnn[nH]2)cc1 [Compound 6e]
activity against breast cancer cells ([3]; up to 10 μM): weak cellular activity

effect on DNA-binding activity of STAT1:STAT1 homodimers [4]: minimal effect | effect on DNA-binding activity of STAT5:STAT5 homodimers [5]: minimal effect | EC50 [6]: 2.5 µM
SMILES: COC(=O)c1ccc(N(Cc2ccc(C3CCCCC3)cc2)C(=O)[C@H]2CCN2S(=O)(=O)c2c(F)c(F)c(F)c(F)c2F)cc1O [Compound 7a]
EC50 [7]: 4.3 µM

effect on DNA-binding activity of STAT1:STAT1 homodimers [4]: minimal effect | effect on DNA-binding activity of STAT5:STAT5 homodimers [5]: minimal effect
SMILES: COC(=O)c1ccc(N(Cc2ccc(C3CCCCC3)cc2)C(=O)[C@H]2CCN2S(=O)(=O)c2c(F)c(F)c(F)c(F)c2F)c(F)c1 [Compound 7b]
EC50 [7]: 6 µM

effect on DNA-binding activity of STAT5:STAT5 homodimers [5]: minimal effect
SMILES: CNC(=O)c1ccc(N(Cc2ccc(C3CCCCC3)cn2)C(=O)[C@H]2CCN2S(=O)(=O)c2c(F)c(F)c(F)c(F)c2F)cc1O [Compound 8q]
inhibition of colony formation ([8]; 1 μM): does not show any inhibitory effect | cell growth MDA-MB-231, trypan blue exclusion [16]: good activity | cell growth MCF-7, trypan blue exclusion [17]: no effect | earliest time of inhibition of STAT3 DNA-binding activity in cells [9]: 360 min | constitutive STAT3 DNA-binding activity in cells [9]: inhibited to variable degrees | pY705STAT3 in breast cancer cells [10]: inhibited pY705STAT3 in dose- and time-dependent manner

effect on DNA-binding activity of STAT5:STAT5 homodimers [5]: minimal effect
SMILES: O=C1NC(=O)c2cc(N(Cc3ccc(C4CCCCC4)cn3)C(=O)[C@H]3CCN3S(=O)(=O)c3c(F)c(F)c(F)c(F)c3F)ccc21 [Compound 9k]
viability, anchorage-dependent and independent growth, and colony formation [3]: strongly inhibited | inhibition of colony formation ([8]; 0.5 μM): minimal to moderate inhibition of colony formation | inhibition of colony formation ([8]; 1 μM): significant inhibition | cell growth MDA-MB-231, trypan blue exclusion [16]: strongly inhibited cell growth | cell growth MCF-7, trypan blue exclusion [17]: no effect | earliest time of inhibition of STAT3 DNA-binding activity in cells [9]: 5 min | constitutive STAT3 DNA-binding activity in cells [9]: inhibited to variable degrees | pY705STAT3 in breast cancer cells [10]: inhibited pY705STAT3 in dose- and time-dependent manner; also recorded: bounced back by 24 h
